ChEMBL document CHEMBL4138085, “Design, synthesis and antimicrobial evaluation of novel benzimidazole-incorporated sulfonamide analogues” (Eur J Med Chem, 2017)
Values after ≈ are worked out from the molar mass of the structure shown. Active and inactive are the calls of the source. No cut-off for these calls is given here.

How the values were obtained:
Staphylococcus aureus [1] = test: Antibacterial activity against Staphylococcus aureus ATCC 25923 after 24 hrs by NCCLS two fold broth microdilution method; format: functional; conditions: ATCC 25923, 24 h
In short: (§1)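 Two-fold serial broth microdilution in 96-well plates following NCCLS. Compounds were dissolved in DMSO as stocks, then diluted in Mueller–Hinton broth to final concentrations of 0.5–512 µg/mL. Plates were inoculated and incubated at 37 °C for 24 h, with growth read visually and spectrophotometrically. MIC was taken as the lowest concentration giving complete growth inhibition. Run in triplicate, with a DMSO-plus-inoculum solvent control.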

Staphylococcus aureus [2] = test: Antibacterial activity against methicillin-resistant Staphylococcus aureus N315 after 24 hrs by NCCLS two fold broth microdilution method; format: functional; conditions: N315, 24 h
In short: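 Two-fold serial broth microdilution per NCCLS. Chloromycin and norfloxacin as reference drugs; DMSO with inoculum, no drug, as solvent control. Incubation 37 °C for 24 h. Growth read visually and spectrophotometrically. MIC is the lowest concentration completely inhibiting growth; triplicate.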

Bacillus subtilis [3] = test: Antibacterial activity against Bacillus subtilis ATCC 21216 after 24 hrs by NCCLS two fold broth microdilution method; format: functional; conditions: ATCC 21216, 24 h; in short: as §1
Micrococcus luteus = test: Antibacterial activity against Micrococcus luteus ATCC 4698 after 24 hrs by NCCLS two fold broth microdilution method; format: functional; conditions: NCTC 2665, 24 h; in short: as §1
Bacillus = test: Antibacterial activity against Bacillus proteus ATCC 13315 after 24 hrs by NCCLS two fold broth microdilution method; format: functional; conditions: ATCC 13315, 24 h; in short: as §1
Escherichia coli = test: Antibacterial activity against Escherichia coli ATCC 8099 after 24 hrs by NCCLS two fold broth microdilution method; format: functional; conditions: ATCC 8099, 24 h
In short: (§2)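 Two-fold serial broth microdilution in 96-well plates following NCCLS. Plates were inoculated and incubated at 37 °C for 24 h, with growth read visually and spectrophotometrically. MIC was taken as the lowest concentration giving complete growth inhibition. Run in triplicate, with a DMSO-plus-inoculum solvent control.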

Pseudomonas aeruginosa [4] = test: Antibacterial activity against Pseudomonas aeruginosa ATCC 27853 after 24 hrs by NCCLS two fold broth microdilution method; format: functional; conditions: ATCC 27853, 24 h; in short: as §2
Salmonella typhi = test: Antibacterial activity against Bacillus typhi after 24 hrs by NCCLS two fold broth microdilution method; format: functional, Salmonella enterica subsp. enterica serovar Typhi; conditions: Salmonella enterica
In short: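 Two-fold serial broth microdilution per NCCLS. DMSO stocks diluted in Mueller–Hinton broth to 512, 256, 128, 64, 32, 16, 8, 4, 2, 1, 0.5 µg/mL. Chloromycin and norfloxacin as reference drugs; DMSO with inoculum, no drug, as solvent control. Incubation 37 °C for 24 h. Growth read visually and spectrophotometrically. MIC is the lowest concentration completely inhibiting growth; triplicate.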

Candida albicans = test: Antifungal activity against Candida albicans ATCC 76615 after 24 hrs by NCCLS two fold broth microdilution method; format: functional; conditions: ATCC 76615, 24 h
In short: (§3)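 Two-fold serial microdilution following NCCLS. A spore suspension in sterile distilled water was prepared from one-day-old cultures grown on Sabouraud agar and adjusted to a final 1–5 × 10^3 spores/mL. DMSO stocks were diluted in RPMI 1640 to eleven concentrations (0.5–512 µg/mL), inoculated and held at 35 °C for 24 h. Growth was read visually and spectrophotometrically, MIC was the lowest concentration with complete inhibition, and runs were in triplicate.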

Pichia norvegensis = test: Antifungal activity against Candida mycoderma after 24 hrs by NCCLS two fold broth microdilution method; format: functional
Cyberlindnera jadinii = test: Antifungal activity against Candida utilis after 24 hrs by NCCLS two fold broth microdilution method; format: functional; conditions: Williopsis jadinii; in short: as §3
Saccharomyces cerevisiae = test: Antifungal activity against Saccharomyces cerevisiae after 24 hrs by NCCLS two fold broth microdilution method; format: functional; in short: as §3
Aspergillus flavus [5] = test: Antifungal activity against Aspergillus flavus after 24 hrs by NCCLS two fold broth microdilution method; format: functional; in short: as §3
Aspergillus flavus [6] = test: Potency index, ratio of Fluconazole MIC to compound MIC for Aspergillus flavus; format: functional
Staphylococcus aureus [7] = test: Potency index, ratio of Chloromycin MIC to compound MIC for Staphylococcus aureus ATCC 25923; format: functional
Staphylococcus aureus [8] = test: Potency index, ratio of norfloxacin MIC to compound MIC for Staphylococcus aureus ATCC 25923; format: functional
Bacillus subtilis [9] = test: Potency index, ratio of Chloromycin MIC to compound MIC for Bacillus subtilis ATCC 21216; format: functional
Pseudomonas aeruginosa [10] = test: Potency index, ratio of Chloromycin MIC to compound MIC for Pseudomonas aeruginosa ATCC 27853; format: functional
Calf thymus DNA [11] = test: Binding affinity to calf thymus DNA assessed as increase in maximum absorption by UV-vis absorption spectra analysis; format: nucleic-acid assay; conditions: Bos taurus
In short: (§4)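 Calf thymus DNA was held at a fixed concentration and titrated with increasing amounts of compound. UV-vis absorption spectra were recorded, following the DNA absorption maximum at 260 nm.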

Calf thymus DNA [12] = test: Binding affinity to calf thymus DNA assessed as hypochromic effect up to 1.6 10^-5 mol/L by UV-vis absorption spectra analysis; format: nucleic-acid assay; conditions: Bos taurus; in short: as §4
Calf thymus DNA [13] = test: Binding affinity to calf thymus DNA assessed as hyperchromic effect up to 1.6 10^-5 mol/L by UV-vis absorption spectra analysis; format: nucleic-acid assay; conditions: Bos taurus; in short: as §4
Calf thymus DNA [14] = test: Binding affinity to calf thymus DNA by UV-vis absorption spectra analysis; format: nucleic-acid assay; conditions: Bos taurus; in short: as §4
Calf thymus DNA [15] = test: Inhibition of neutral red binding to calf thymus DNA up to 0.48 10^-5 mol/L by UV-vis absorption spectra analysis; format: nucleic-acid assay; conditions: Bos taurus
Albumin [16] = molecular target: T1, Albumin (Homo sapiens, UniProt P02768); test: Binding affinity to human serum albumin up to 1.6 10^-5 mol/L by UV-vis absorption spectra analysis; format: ADME; conditions: isolated protein
T1 sequence (P02768 whole entry): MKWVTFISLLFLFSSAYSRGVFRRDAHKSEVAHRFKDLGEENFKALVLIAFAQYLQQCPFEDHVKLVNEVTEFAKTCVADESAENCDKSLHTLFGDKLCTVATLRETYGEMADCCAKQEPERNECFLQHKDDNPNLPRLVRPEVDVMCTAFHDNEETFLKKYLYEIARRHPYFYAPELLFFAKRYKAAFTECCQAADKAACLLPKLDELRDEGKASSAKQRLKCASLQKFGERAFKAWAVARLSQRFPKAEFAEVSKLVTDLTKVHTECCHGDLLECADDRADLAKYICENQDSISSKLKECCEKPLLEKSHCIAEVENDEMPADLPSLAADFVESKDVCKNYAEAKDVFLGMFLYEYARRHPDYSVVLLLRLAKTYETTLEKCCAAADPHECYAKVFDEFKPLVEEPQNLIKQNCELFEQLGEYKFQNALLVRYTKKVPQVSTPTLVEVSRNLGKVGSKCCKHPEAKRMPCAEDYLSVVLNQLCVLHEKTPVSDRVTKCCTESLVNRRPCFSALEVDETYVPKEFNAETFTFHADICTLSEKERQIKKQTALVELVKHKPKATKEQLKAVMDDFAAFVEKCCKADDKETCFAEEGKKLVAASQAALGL

Albumin [17] = molecular target: T1, Albumin; test: Binding affinity to human serum albumin by fluorescence spectroscopic analysis; format: ADME; conditions: isolated protein
Albumin [18] = molecular target: T1, Albumin; test: Binding affinity to human serum albumin assessed as Stern-Volmer quenching constant at 273 K by fluorescence spectroscopic analysis; format: ADME; conditions: isolated protein
In short: (§5)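 Intrinsic fluorescence of HSA (single Trp-214, emission peak 348 nm) was recorded with increasing compound concentration at several temperatures. Quenching data were fitted to the Stern-Volmer equation F0/F = 1 + KSV[Q] = 1 + Kqτ0[Q] to give KSV, and Kq was derived via τ0.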

Albumin [19] = molecular target: T1, Albumin; test: Binding affinity to human serum albumin assessed as quenching constant at 273 K by fluorescence spectroscopic analysis; format: ADME; conditions: isolated protein; in short: as §5
Albumin [20] = molecular target: T1, Albumin; test: Binding affinity to human serum albumin at 273 K by modified Stern-Volmer method; format: ADME; conditions: isolated protein
Albumin [21] = molecular target: T1, Albumin; test: Binding affinity to human serum albumin at 273 K by scatchard plot analysis; format: ADME; conditions: isolated protein
Albumin [22] = molecular target: T1, Albumin; test: Binding affinity to human serum albumin assessed as change in enthalpy at 273 K by van't Hoff plot analysis; format: ADME; conditions: isolated protein
Albumin [23] = molecular target: T1, Albumin; test: Binding affinity to human serum albumin assessed as Gibbs free energy change at 273 K by van't Hoff plot analysis; format: ADME; conditions: isolated protein
Albumin [24] = molecular target: T1, Albumin; test: Binding affinity to human serum albumin assessed as change in entropy at 273 K by van't Hoff plot analysis; format: ADME; conditions: isolated protein
Albumin [25] = molecular target: T1, Albumin; test: Binding affinity to human serum albumin assessed as Stern-Volmer quenching constant at 293 K by fluorescence spectroscopic analysis; format: ADME; conditions: isolated protein; in short: as §5
Albumin [26] = molecular target: T1, Albumin; test: Binding affinity to human serum albumin assessed as Stern-Volmer quenching constant at 313 K by fluorescence spectroscopic analysis; format: ADME; conditions: isolated protein; in short: as §5
Albumin [27] = molecular target: T1, Albumin; test: Binding affinity to human serum albumin assessed as quenching constant at 293 K by fluorescence spectroscopic analysis; format: ADME; conditions: isolated protein; in short: as §5
Albumin [28] = molecular target: T1, Albumin; test: Binding affinity to human serum albumin assessed as quenching constant at 313 K by fluorescence spectroscopic analysis; format: ADME; conditions: isolated protein; in short: as §5
Albumin [29] = molecular target: T1, Albumin; test: Binding affinity to human serum albumin at 293 K by modified Stern-Volmer method; format: ADME; conditions: isolated protein
Albumin [30] = molecular target: T1, Albumin; test: Binding affinity to human serum albumin at 313 K by modified Stern-Volmer method; format: ADME; conditions: isolated protein
Albumin [31] = molecular target: T1, Albumin; test: Binding affinity to human serum albumin at 293 K by scatchard plot analysis; format: ADME; conditions: isolated protein
Albumin [32] = molecular target: T1, Albumin; test: Binding affinity to human serum albumin at 313 K by scatchard plot analysis; format: ADME; conditions: isolated protein
Albumin [33] = molecular target: T1, Albumin; test: Binding affinity to human serum albumin assessed as Gibbs free energy change at 293 K by van't Hoff plot analysis; format: ADME; conditions: isolated protein
Albumin [34] = molecular target: T1, Albumin; test: Binding affinity to human serum albumin assessed as Gibbs free energy change at 313 K by van't Hoff plot analysis; format: ADME; conditions: isolated protein

Molecule Nc1ccc(S(=O)(=O)Cc2nc3ccccc3n2Cc2ccccc2F)cc1 has an MIC (Staphylococcus aureus [1]) of 64 mg/L (≈ 162 µM), an MIC (Staphylococcus aureus [2]) of 64 mg/L (≈ 162 µM) and an MIC (Bacillus subtilis [3]) of 16 mg/L (≈ 40.5 µM). The MIC (Micrococcus luteus) was 32 mg/L (≈ 80.9 µM), the MIC (Bacillus) was 256 mg/L (≈ 647 µM) and the MIC (Escherichia coli) was 4 mg/L (≈ 10.1 µM). The MIC (Pseudomonas aeruginosa [4]) was 512 mg/L (≈ 1290 µM), the MIC (Salmonella typhi) was 16 mg/L (≈ 40.5 µM) and the MIC (Candida albicans) was 128 mg/L (≈ 324 µM). For the same molecule, the MIC (Pichia norvegensis) was 8 mg/L (≈ 20.2 µM), the MIC (Cyberlindnera jadinii) was 4 mg/L (≈ 10.1 µM) and the MIC (Saccharomyces cerevisiae) was 8 mg/L (≈ 20.2 µM). It also gave an MIC (Aspergillus flavus [5]) of 32 mg/L (≈ 80.9 µM) and a Ratio (Aspergillus flavus [6]) of 8.

Molecule CC(=O)Nc1ccc(S(=O)(=O)Cc2nc3ccccc3n2Cc2ccc(F)cc2)cc1 has an MIC (Staphylococcus aureus [1]) of 4 mg/L (≈ 9.14 µM), an MIC (Staphylococcus aureus [2]) of 16 mg/L (≈ 36.6 µM) and an MIC (Bacillus subtilis [3]) of 16 mg/L (≈ 36.6 µM). The MIC (Micrococcus luteus) was 64 mg/L (≈ 146 µM), the MIC (Bacillus) was 32 mg/L (≈ 73.1 µM) and the MIC (Escherichia coli) was 32 mg/L (≈ 73.1 µM). For the same molecule, the MIC (Pseudomonas aeruginosa [4]) was 256 mg/L (≈ 585 µM), the MIC (Salmonella typhi) was 16 mg/L (≈ 36.6 µM) and the Ratio (Staphylococcus aureus [7]) was 2. For the same molecule, the Ratio (Staphylococcus aureus [8]) was 2, the Ratio (Bacillus subtilis [9]) was 2 and the Ratio (Pseudomonas aeruginosa [10]) was 4. The MIC (Candida albicans) was 64 mg/L (≈ 146 µM), the MIC (Pichia norvegensis) was 64 mg/L (≈ 146 µM) and the MIC (Cyberlindnera jadinii) was 16 mg/L (≈ 36.6 µM). For the same molecule, the MIC (Saccharomyces cerevisiae) was 64 mg/L (≈ 146 µM), the MIC (Aspergillus flavus [5]) was 64 mg/L (≈ 146 µM) and the Activity (Calf thymus DNA [11]) was “Dose-dependent effect”. For the same molecule, the Activity (Calf thymus DNA [12]) was “inactive”, the Activity (Calf thymus DNA [13]) was “Active” and the K (Calf thymus DNA [14]) was 1.26 ×10⁴ L/mol. For the same molecule, the inhibition (Calf thymus DNA [15]) was “Active”, the Activity (Albumin [16]) was “Active” and the Activity (Albumin [17]) was “Dose-dependent effect”. The KSV (Albumin [18]) was 3.26 ×10⁴ L/mol, the Kq (Albumin [19]) was 5.09 ×10¹² L/mol/s and the Ka (Albumin [20]) was 54300 M⁻¹. It also gave a Kb (Albumin [21]) of 78600 M⁻¹, a deltaH (Albumin [22]) of -1.757 kJ/mol and a deltaG (Albumin [23]) of -24.31 kJ/mol. For the same molecule, the deltaS (Albumin [24]) was 82.61 J/mol/K, the KSV (Albumin [25]) was 2.2 ×10⁴ L/mol and the KSV (Albumin [26]) was 1.83 ×10⁴ L/mol. For the same molecule, the Kq (Albumin [27]) was 3.44 ×10¹² L/mol/s, the Kq (Albumin [28]) was 2.86 ×10¹² L/mol/s and the Ka (Albumin [29]) was 36900 M⁻¹. For the same molecule, the Ka (Albumin [30]) was 35800 M⁻¹, the Kb (Albumin [31]) was 58400 M⁻¹ and the Kb (Albumin [32]) was 41600 M⁻¹. The deltaG (Albumin [33]) was -25.542 kJ/mol and the deltaG (Albumin [34]) was -26.774 kJ/mol.
